Series [1] has as its system A549. As to the kind of experiment: Antiproliferative activity against human A549 cells assessed as reduction in cell viability after 24 hrs by MTT assay. In kind it is functional, cell-based. As to conditions: A549, 24 h. In general terms: Tetrazolium dyes change colour on reduction, which living cells bring about.
Series [2] concerns A549. Nature of the series: Induction of apoptosis in human A549 cells assessed as viable cells at 2 uM after 24 hrs by Annexin-V/PI staining based flow cytometry analysis (reference value: 91.4%). In kind it is functional. As to conditions: A549, 24 h, read-out: Activity. The gist of the method: (§1)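 A549 cells seeded overnight at 37 °C, 5% CO2, then exposed to 0, 2, 4, 8 or 12 µM for 24 h (dose series) or 8 µM for 0, 12, 24, 36 h (time series). Harvested, PBS-washed, stained with Annexin V-FITC and PI in binding buffer 15 min at room temperature in the dark, analysed by flow cytometry; three independent experiments.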
(In general: A flow cytometer gives signals particle by particle.)

Series [3] concerns A549. Nature of the series: Induction of apoptosis in human A549 cells assessed as necrotic cells after at 2 uM 24 hrs by Annexin-V/PI staining based flow cytometry analysis (reference value: 1.81%). Type of series: functional. The gist of the method: as §1
In series [4] the test system is A549. Nature of the series: Induction of apoptosis in human A549 cells assessed as necrotic cells after at 8 uM 12 hrs by Annexin-V/PI staining based flow cytometry analysis (reference value: 2.98%). In kind it is functional. The gist of the method:
as §1

In series [5] the test system is A549. As to the kind of experiment: Induction of apoptosis in human A549 cells assessed as viable cells at 8 uM after 24 hrs by Annexin-V/PI staining based flow cytometry analysis (reference value: 88.4%). In kind it is functional. The conditions noted are these: A549, 24 h, read-out: Activity. The gist of the method:
as §1

Series [6] relates to A549. Nature of the series: Induction of apoptosis in human A549 cells assessed as necrotic cells after at 8 uM 24 hrs by Annexin-V/PI staining based flow cytometry analysis (reference value: 2.98%). Type of series: functional. The gist of the method: as §1
For series [7], the system named is A549. As to the kind of experiment: Induction of apoptosis in human A549 cells assessed as viable cells at 8 uM after 36 hrs by Annexin-V/PI staining based flow cytometry analysis (reference value: 88.4%). Type of series: functional. As to conditions: A549, 36 h, read-out: Activity. The essentials: as §1
Series [8] deals with A549. As to the kind of experiment: Induction of apoptosis in human A549 cells assessed as early apoptotic cells at 8 uM after 36 hrs by Annexin-V/PI staining based flow cytometry analysis (reference value: 2.02%). In kind it is functional.
Series [9] deals with A549. Nature of the series: Induction of apoptosis in human A549 cells incubated for 24 hrs by Annexin-V/PI staining based flow cytometry analysis. Type of series: functional, cell-based. The gist of the method: as §1
Series [10] relates to A549. Nature of the series: Induction of apoptosis in human A549 cells assessed as PARP cleavage expression at 2 to 8 uM after 24 hrs by Western blot analysis. In kind it is functional, cell-based. The essentials: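 Western blot of A549 cells treated for 24 h. Lysates in RIPA buffer were run on SDS-PAGE and transferred to PVDF. Primary antibody at 1:1000 overnight at 4 °C, secondary antibody at 1:3000-1:5000 for 1 h, ECL detection. Densitometry was normalised to GAPDH; mean ± S.E.M. from three independent experiments.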
(In general: In western blotting, separated proteins are transferred to a membrane and probed.)

For series [11], the system named is A549. Nature of the series: Cell cycle arrest in human A549 cells assessed as accumulation at G2/M phase at 4 uM after 24 hrs by RNAse A/ PI staining based flow cytometric analysis (reference value: 9.47%). In kind it is functional. The essentials:
(§2)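 A549 cells at 5.0×10^4 per well were grown 12 h at 37 °C. Treatment was 0, 2, 4 or 8 µM for 24 h, or 8 µM for 0, 12, 24 or 36 h. Cells were fixed in 70% ethanol at −20 °C for at least 12 h, then stained in PBS with 0.1 mg/mL RNase A and 5 µg/mL PI. At least 10,000 events per sample were collected by flow cytometry to give G0/G1, S and G2/M percentages.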

Series [12] relates to A549. As to the kind of experiment: Cell cycle arrest in human A549 cells assessed as accumulation at G2/M phase at 8 uM after 24 hrs by RNAse A/ PI staining based flow cytometric analysis (reference value: 9.47%). Type of series: functional. The gist of the method: as §2
Series [13] relates to A549. Nature of the series: Cell cycle arrest in human A549 cells assessed as accumulation at G2/M phase at 8 uM after 24 hrs by RNAse A/ PI staining based flow cytometric analysis (reference value: 12.65%). In kind it is functional. The gist of the method:
as §2

The test system of series [14] is A549. Nature of the series: Induction of G2/M cell cycle arrest in human A549 cells assessed as increase in CDK1 expression at 2 to 8 uM by immunoblot analysis. In kind it is functional, cell-based. The gist of the method:
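A549 lysates in RIPA buffer with protease inhibitors were run on SDS-PAGE and blotted to PVDF. Membranes were probed overnight at 4 °C with primary antibody at 1:1000, then secondary antibody at 1:3000-1:5000 for 1 h, and detected by ECL. Band intensity was normalised to GAPDH. Results are mean ± S.E.M. from three independent experiments.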

The target in another series is Tubulin (Homo sapiens) (UniProt P68371+Q9H4B7+P0DPH7+P68366+Q13509+Q71U36+P04350+Q3ZCM7+P07437+P68363+Q9BQE3+Q6PEY2+Q13885+Q9BVA1+Q9BUF5). As to the kind of experiment: Induction of tubulin depolymerization in human A549 cells at 4 to 8 uM after 24 hrs by DAPI staining based fluorescence microscopic analysis. In kind it is cell-based. The gist of the method: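 Cells were fixed in 4% paraformaldehyde, permeabilised with 1% Triton, and blocked with 5% BSA. Staining used anti-tubulin (1:200) overnight, then Cy3 anti-mouse IgG (1:1500) 1 h, then DAPI 1 µg/mL. Imaging by confocal microscopy.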

The subject of series [15] is A549. As to the kind of experiment: Antimigratory activity against human A549 cells measured up to 48 hrs by phase contrast microscopic based wound healing assay. Type of series: functional, cell-based. The essentials:
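A549 monolayer seeded at 2×10^5 cells per cm² overnight, incubated 24 h, then scratched with a micropipette tip. The same cell-free area was imaged by phase-contrast microscopy at 0, 24 and 48 h. Wound area was outlined by image analysis to quantify the reduction in cell-free space; n = 3.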

The test system of series [16] is A549. As to the kind of experiment: Inhibition of Wnt/beta-catenin signaling pathway in human A549 cells assessed as reduction in beta-catenin expression in cytoplasm by Western blot analysis. Type of series: cell-based. The essentials: (§3)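 A549 cells in 6-well plates were lysed in RIPA buffer with protease inhibitors on ice for 30 min and cleared at 4 °C. Protein was quantified by BCA, run on SDS-PAGE and transferred to PVDF. Membranes were blocked with milk, probed with primary antibody (1:1000) overnight at 4 °C, then secondary antibody (1:3000-1:5000) 1 h at RT. Detection by ECL; band densitometry normalised to GAPDH (β-actin also used). Three independent experiments.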

Series [17] deals with A549. As to the kind of experiment: Inhibition of Wnt/beta-catenin signaling pathway in human A549 cells assessed as increase in axin-2 expression by Western blot analysis. In kind it is cell-based. The essentials: as §3
The nature of series [18]: Toxicity in ip dosed Balb/c mouse xenografted with human A549 cells assessed as effect on body weight at 2 to 4 mg/kg, ip administered once every two days for 32 days and measured for every 2 days. Type of series: organism-based. The conditions noted are these: in vivo. The essentials: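 Female BALB/c nude mice (5-6 weeks) received 6×10^6 A549 cells s.c. in the flank. After two weeks (tumours ~90 mm³) they were split into 5 groups (n = 8). Dosing was 2 or 4 mg/kg, dissolved in DMSO, i.p. once every two days for 16 doses; DMSO vehicle served as control. Body weight and tumour volume (L×S²/2) were recorded every two days; mice were killed at day 32.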

Series [19] relates to A549. Nature of the series: Cell cycle arrest in human A549 cells assessed as accumulation at S phase at 8 uM after 12 hrs by RNAse A/ PI staining based flow cytometric analysis (reference value: 19.66%). In kind it is functional. The essentials:
as §2

Series [20] has as its system A549. As to the kind of experiment: Cell cycle arrest in human A549 cells assessed as accumulation at G2/M phase at 8 uM after 12 hrs by RNAse A/ PI staining based flow cytometric analysis (reference value: 12.65%). In kind it is functional. The essentials:
as §2

Active and inactive are the calls of the source. The rule behind the calls is not given here.

By IC50 is commonly meant the concentration at which inhibition is half-maximal. On to `CC(C)=CC[C@@H](OC(=O)/C=C\C(=O)c1ccc(F)cc1)C1=CC(=O)c2c(O)ccc(O)c2C1=O`, for which the IC50 in the series with A549 [1] was determined as 4.37 µM. For the same compound, the viability at 2 µM in the series on A549 [2] worked out at 83.7%. Moreover, the Activity in the series on A549 [3] was 2.2%; in the series on A549 [4] it was 2.04%; with A549 [6] it was 3.72%; with A549 [8] it was 43.8%; in the series with A549 [9], “Dose-dependent effect”; in the series with A549 [11] it was 21.03%. Also, the Activity with A549 [12] is on record as 33.01%; in the series with A549 [13], 33.75%; in [18], “Non-Toxic”; in the series on A549 [19], 24.72%; in the series with A549 [20], 19.4%. Moreover, the viability at 8 µM in the series with A549 [5] is 37.1%; with A549 [7], 12.2%. Moreover, the result in the series with A549 [10], in the series with A549 [14] and at Tubulin (Homo sapiens) was Active. Moreover, the inhibition entry in the series with A549 [15], in the series on A549 [16] and in the series on A549 [17] was “Dose-dependent effect” in each case.

The values above are taken from ChEMBL document CHEMBL4406881, “Design, synthesis and biological evaluation of benzoylacrylic acid shikonin ester derivatives as irreversible dual inhibitors of tubulin and EGFR” (Bioorg Med Chem, 2019).
